Source: ChEMBL document CHEMBL1147738, “Potent and selective mitogen-activated protein kinase kinase (MEK) 1,2 inhibitors. 1. 4-(4-bromo-2-fluorophenylamino)-1- methylpyridin-2(1H)-ones” (J Med Chem, 2006)
Converted amounts (≈) assume the structure as drawn. Values belong to the compound of their own block, whether it stands above or below them.

Legend:
[1] = tested on: Malme-3M; assay: Inhibition of basal ERK phosphorylation in Malme-3M cells; format: functional, Homo sapiens
[2] = tested on: Malme-3M; assay: Inhibition of cellular viability of Malme-3M cells; format: functional, Homo sapiens
[3] = molecular target: Mitogen-activated protein kinase 14 (Homo sapiens) (UniProt Q16539); assay: Inhibition of SAPK2a/p38 at 10 uM
Outline: (§1)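 Kinase panel run at Upstate (Dundee). Each compound was tested at 10 µM against each enzyme and reported as % inhibition.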

[4] = molecular target: T1, Serine/threonine-protein kinase Chk1 (Homo sapiens) (UniProt O14757); assay: Inhibition of CHK1 at 10 uM; outline: as §1
T1 sequence (whole entry): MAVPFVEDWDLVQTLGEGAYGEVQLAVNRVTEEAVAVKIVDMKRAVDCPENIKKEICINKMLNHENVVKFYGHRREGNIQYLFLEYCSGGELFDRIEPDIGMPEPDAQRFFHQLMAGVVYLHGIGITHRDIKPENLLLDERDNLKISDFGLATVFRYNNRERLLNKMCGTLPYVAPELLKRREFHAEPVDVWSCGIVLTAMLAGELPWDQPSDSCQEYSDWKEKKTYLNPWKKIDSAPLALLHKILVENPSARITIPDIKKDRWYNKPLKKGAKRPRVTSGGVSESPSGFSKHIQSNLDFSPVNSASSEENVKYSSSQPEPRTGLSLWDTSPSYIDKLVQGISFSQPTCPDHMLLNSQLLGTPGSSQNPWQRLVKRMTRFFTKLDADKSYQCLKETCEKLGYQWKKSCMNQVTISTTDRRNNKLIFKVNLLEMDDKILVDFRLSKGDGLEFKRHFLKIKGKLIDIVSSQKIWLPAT

[5] = Half life in rat at 10 mg/kg, po; format: ADME, organism-based; set-up: dose 10 mg/kg, route oral; settings: Sprague-Dawley, in vivo
Outline: (§2)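 Male Sprague Dawley rats (6-10 weeks) were given 10 mg/kg by oral gavage (2 mg/mL in 1% CMC/0.5% Tween 80, 5 mL/kg). Tail-vein EDTA blood was drawn at 15 and 30 min and 1, 2, 4, 8, 12, 24, 48, 72 h. Plasma was quantified by LC/MS/MS after methanol precipitation. Parameters came from non-compartmental analysis.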

[6] = molecular target: AMP-activated protein kinase, AMPK (Homo sapiens) (UniProt P54646+O43741+P54619+Q9UGJ0+Q9Y478+Q13131+Q9UGI9); assay: Inhibition of AMPK at 10 uM; format: protein-complex assay; outline: as §1
[7] = molecular target: Rho-associated protein kinase 2 (Homo sapiens) (UniProt O75116); assay: Inhibition of ROCK 2 at 10 uM; outline: as §1
[8] = molecular target: Dual specificity tyrosine-phosphorylation-regulated kinase 1A (Homo sapiens) (UniProt Q13627); assay: Inhibition of DYRK1a at 10 uM; outline: as §1
[9] = tested on: Rattus norvegicus; assay: AUC in rat at 1 mg/kg, iv; format: ADME, organism-based, Sprague-Dawley, Plasma; set-up: dose 1 mg/kg, route intravenous; settings: in vivo
Outline: (§3)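 Male Sprague Dawley rats (6-10 weeks), fed ad lib, dosed IV at 1 mg/kg (1 mg/mL in 10% DMSO/90% normal saline, 1 mL/kg). Tail-vein EDTA blood sampled 1, 5, 15, 30 min and 1, 2, 4, 8, 12, 24 h. Plasma analysed by LC/MS/MS after methanol protein precipitation, range 9 ng/mL to 20 µg/mL. Parameters derived by non-compartmental analysis.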

[10] = molecular target: T2, Lymphokine-activated killer T-cell-originated protein kinase (Homo sapiens) (UniProt Q96KB5); assay: Inhibition of PBK at 10 uM; outline: as §1
T2 sequence (whole entry): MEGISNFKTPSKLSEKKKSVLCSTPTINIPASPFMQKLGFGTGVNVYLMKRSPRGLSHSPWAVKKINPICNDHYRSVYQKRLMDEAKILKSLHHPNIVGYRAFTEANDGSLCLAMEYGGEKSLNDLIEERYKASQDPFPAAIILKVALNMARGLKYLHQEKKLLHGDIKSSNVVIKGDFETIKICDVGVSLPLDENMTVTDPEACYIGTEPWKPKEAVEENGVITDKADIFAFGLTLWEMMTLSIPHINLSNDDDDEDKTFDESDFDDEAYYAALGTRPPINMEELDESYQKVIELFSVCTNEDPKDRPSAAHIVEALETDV

[11] = tested on: Rattus norvegicus; assay: AUC in rat at 10 mg/kg, po; format: ADME, organism-based, Sprague-Dawley, Plasma; set-up: dose 10 mg/kg, route oral; settings: in vivo; outline: as §2
[12] = molecular target: RAC-alpha serine/threonine-protein kinase (Homo sapiens) (UniProt P31749); assay: Inhibition of PKBa at 10 uM; outline: as §1
[13] = molecular target: Casein kinase II (Homo sapiens) (UniProt P67870+P68400+P19784); assay: Inhibition of CK2 at 10 uM; format: protein-complex assay; outline: as §1
[14] = molecular target: Cyclin-dependent kinase 2/cyclin A (Homo sapiens) (UniProt P24941+P20248+P78396); assay: Inhibition of CDK2/cyclin A at 10 uM; format: protein-complex assay; outline: as §1
[15] = molecular target: cAMP-dependent protein kinase (PKA) (Homo sapiens) (UniProt P22694+P17612+P22612); assay: Inhibition of PKA at 10 uM; format: protein assay; outline: as §1
[16] = Clearance in presence of human hepatocytes; format: ADME, cell-based, Liver, Hepatocyte
Outline: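 Human hepatocytes (fresh or cryopreserved) diluted to 2 x 10⁶ viable cells/mL in supplemented Krebs-Henseleit buffer pH 7.3, mixed 1:1 with 2 µM compound working solution. Incubated at 37 °C, 5% CO₂, duplicates, one plate per timepoint. Quenched with labetalol internal standard and centrifuged; compound remaining measured by LC-MS/MS (ESI+, MRM).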

[17] = molecular target: Ribosomal protein S6 kinase alpha-5 (Homo sapiens) (UniProt O75582); assay: Inhibition of MSK1 at 10 uM; outline: as §1
[18] = Oral bioavailability in rat; format: ADME, organism-based; settings: Sprague-Dawley, in vivo
Outline: (§4)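 Male Sprague Dawley rats (6-10 weeks) received IV 1 mg/kg (10% DMSO/90% saline) and PO 10 mg/kg (1% CMC/0.5% Tween 80). Serial tail-vein plasma was taken up to 24 h (IV) or 72 h (PO) and analysed by LC/MS/MS (9 ng/mL to 20 µg/mL). Parameters were calculated non-compartmentally.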

[19] = molecular target: T3, MAP kinase-activated protein kinase 5 (Homo sapiens) (UniProt Q8IW41); assay: Inhibition of PRAK at 10 uM; outline: as §1
T3 sequence (whole entry): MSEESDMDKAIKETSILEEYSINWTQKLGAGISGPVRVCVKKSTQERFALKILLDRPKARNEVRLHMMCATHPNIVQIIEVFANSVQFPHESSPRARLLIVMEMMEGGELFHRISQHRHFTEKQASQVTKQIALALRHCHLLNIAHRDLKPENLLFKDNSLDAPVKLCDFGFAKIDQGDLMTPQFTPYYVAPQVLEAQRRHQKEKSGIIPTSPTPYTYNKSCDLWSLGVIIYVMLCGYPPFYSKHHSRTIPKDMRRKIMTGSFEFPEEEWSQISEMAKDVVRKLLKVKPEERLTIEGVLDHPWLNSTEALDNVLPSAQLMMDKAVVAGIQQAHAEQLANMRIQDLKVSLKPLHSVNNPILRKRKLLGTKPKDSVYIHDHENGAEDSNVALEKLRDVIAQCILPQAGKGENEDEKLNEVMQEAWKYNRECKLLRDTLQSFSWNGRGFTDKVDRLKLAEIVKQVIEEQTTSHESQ

[20] = molecular target: Ribosomal protein S6 kinase alpha-1 (Homo sapiens) (UniProt Q15418); assay: Inhibition of MAPKAP-K1a at 10 uM; outline: as §1
[21] = molecular target: Mitogen-activated protein kinase 11 (Homo sapiens) (UniProt Q15759); assay: Inhibition of SAPK2b/p38--beta-2 at 10 uM; outline: as §1
[22] = molecular target: Glycogen synthase kinase-3 beta (Homo sapiens) (UniProt P49841); assay: Inhibition of GSK3b at 10 uM; outline: as §1
[23] = molecular target: Mitogen-activated protein kinase 8 (Homo sapiens) (UniProt P45983); assay: Inhibition of JNK/SAPK1c at 10 uM; outline: as §1
[24] = Volume of distribution in rat; format: ADME, organism-based; settings: Sprague-Dawley, in vivo, read-out: Vdss; outline: as §4
[25] = molecular target: MAP kinase-activated protein kinase 2 (Homo sapiens) (UniProt P49137); assay: Inhibition of MAPKAP-K2 at 10 uM; outline: as §1
[26] = molecular target: Protein kinase C alpha type (Homo sapiens) (UniProt P17252); assay: Inhibition of PKCa at 10 uM; outline: as §1
[27] = Clearance in rat; format: ADME, organism-based; settings: Sprague-Dawley, in vivo; outline: as §4
[28] = molecular target: Mitogen-activated protein kinase 1 (Homo sapiens) (UniProt P28482); assay: Inhibition of MAPK2/ERK2 at 10 uM; outline: as §1
[29] = molecular target: Ribosomal protein S6 kinase (P70S6K) (Homo sapiens) (UniProt Q9UBS0+P23443); assay: Inhibition of p70 S6K at 10 uM; format: protein-complex assay; outline: as §1
[30] = molecular target: Tyrosine-protein kinase Lck (Homo sapiens) (UniProt P06239); assay: Inhibition of LCK at 10 uM; outline: as §1
[31] = Half life in rat at 1 mg/kg, iv; format: ADME, organism-based; set-up: dose 1 mg/kg, route intravenous; settings: Sprague-Dawley, in vivo; outline: as §3
[32] = Aqueous solubility at pH 6.5; format: physicochemical
Outline: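 Thermodynamic shake-flask method: crystalline solid (0.5 mg, crystallinity confirmed by polarizing microscopy) in 0.5 mL 10 mM potassium phosphate, pH 6.5, swirled 24 h at room temperature. Filtered aliquots were quantified by HPLC-PDA against a calibration curve.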

[33] = tested on: HT-29; assay: Inhibition of ERK phosphorylation in HT29 tumor bearing NCr-nu/nu mice after 4 hrs at 10 mg/kg, po; format: functional; settings: Mus musculus, HT-29, 4 h
[34] = tested on: HT-29; assay: Inhibition of ERK phosphorylation in HT29 tumor bearing Ncr-nu/nu mice after 12 hrs at 10 mg/kg, po; format: functional; settings: Mus musculus, HT-29, 12 h

Chain of MAP kinase-activated protein kinase 2 (Homo sapiens) (P49137 whole entry, looked up): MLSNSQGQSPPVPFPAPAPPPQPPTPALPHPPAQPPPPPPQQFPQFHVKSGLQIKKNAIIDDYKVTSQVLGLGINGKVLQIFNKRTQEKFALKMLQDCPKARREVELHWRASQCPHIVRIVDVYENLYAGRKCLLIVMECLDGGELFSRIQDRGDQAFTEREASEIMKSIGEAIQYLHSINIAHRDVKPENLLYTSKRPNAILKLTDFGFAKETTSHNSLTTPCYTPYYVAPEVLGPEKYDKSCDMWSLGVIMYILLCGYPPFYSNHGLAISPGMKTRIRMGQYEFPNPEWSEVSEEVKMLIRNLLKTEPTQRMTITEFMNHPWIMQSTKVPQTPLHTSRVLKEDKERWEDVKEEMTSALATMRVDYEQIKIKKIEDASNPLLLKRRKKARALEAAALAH
Chain of Mitogen-activated protein kinase 11 (Homo sapiens) (Q15759 whole entry): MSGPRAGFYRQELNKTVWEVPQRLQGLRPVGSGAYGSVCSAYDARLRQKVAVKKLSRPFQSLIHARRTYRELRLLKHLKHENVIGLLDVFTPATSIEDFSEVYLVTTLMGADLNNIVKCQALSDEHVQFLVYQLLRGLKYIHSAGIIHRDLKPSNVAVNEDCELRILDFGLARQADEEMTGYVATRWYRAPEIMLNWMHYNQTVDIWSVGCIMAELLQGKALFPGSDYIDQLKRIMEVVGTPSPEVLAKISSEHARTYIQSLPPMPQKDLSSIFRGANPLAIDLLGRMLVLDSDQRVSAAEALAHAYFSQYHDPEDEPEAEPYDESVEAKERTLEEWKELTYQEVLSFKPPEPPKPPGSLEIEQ
Chain of Rho-associated protein kinase 2 (Homo sapiens) (O75116 whole entry, looked up): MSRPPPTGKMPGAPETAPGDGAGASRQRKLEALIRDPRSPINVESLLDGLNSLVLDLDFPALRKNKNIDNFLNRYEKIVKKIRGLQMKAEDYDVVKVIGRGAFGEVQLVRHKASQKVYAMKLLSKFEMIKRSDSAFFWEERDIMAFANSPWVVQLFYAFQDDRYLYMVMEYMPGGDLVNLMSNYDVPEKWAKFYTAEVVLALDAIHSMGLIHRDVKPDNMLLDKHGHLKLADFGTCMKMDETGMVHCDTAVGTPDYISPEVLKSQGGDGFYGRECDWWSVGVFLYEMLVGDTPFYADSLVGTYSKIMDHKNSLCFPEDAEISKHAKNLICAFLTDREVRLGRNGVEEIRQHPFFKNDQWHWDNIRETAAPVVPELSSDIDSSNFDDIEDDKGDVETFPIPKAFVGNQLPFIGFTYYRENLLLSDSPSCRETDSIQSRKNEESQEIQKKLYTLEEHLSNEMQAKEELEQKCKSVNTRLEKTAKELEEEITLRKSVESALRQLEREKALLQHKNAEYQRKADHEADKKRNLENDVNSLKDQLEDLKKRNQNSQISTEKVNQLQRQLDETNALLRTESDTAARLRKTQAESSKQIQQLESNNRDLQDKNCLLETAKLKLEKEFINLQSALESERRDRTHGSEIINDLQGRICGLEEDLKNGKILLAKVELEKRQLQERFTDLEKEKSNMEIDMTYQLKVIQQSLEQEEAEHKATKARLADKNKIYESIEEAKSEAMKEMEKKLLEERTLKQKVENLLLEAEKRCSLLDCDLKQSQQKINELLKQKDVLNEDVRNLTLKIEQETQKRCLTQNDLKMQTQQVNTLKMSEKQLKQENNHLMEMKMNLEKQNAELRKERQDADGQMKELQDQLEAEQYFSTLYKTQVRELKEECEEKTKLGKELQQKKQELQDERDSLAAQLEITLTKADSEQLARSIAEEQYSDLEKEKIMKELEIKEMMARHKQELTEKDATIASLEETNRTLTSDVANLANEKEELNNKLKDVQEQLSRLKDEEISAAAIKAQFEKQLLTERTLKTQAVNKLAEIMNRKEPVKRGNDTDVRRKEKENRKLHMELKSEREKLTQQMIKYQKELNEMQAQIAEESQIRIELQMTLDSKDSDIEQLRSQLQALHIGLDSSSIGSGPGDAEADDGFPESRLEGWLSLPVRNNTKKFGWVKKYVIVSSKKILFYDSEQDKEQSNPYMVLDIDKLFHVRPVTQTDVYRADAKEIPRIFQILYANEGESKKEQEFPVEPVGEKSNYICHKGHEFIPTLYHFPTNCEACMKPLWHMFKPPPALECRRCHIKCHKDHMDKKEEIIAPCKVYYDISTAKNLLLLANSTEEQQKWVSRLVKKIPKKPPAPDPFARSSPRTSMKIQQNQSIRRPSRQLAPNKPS
Chain of Tyrosine-protein kinase Lck (Homo sapiens) (P06239 2-509 limits assumed): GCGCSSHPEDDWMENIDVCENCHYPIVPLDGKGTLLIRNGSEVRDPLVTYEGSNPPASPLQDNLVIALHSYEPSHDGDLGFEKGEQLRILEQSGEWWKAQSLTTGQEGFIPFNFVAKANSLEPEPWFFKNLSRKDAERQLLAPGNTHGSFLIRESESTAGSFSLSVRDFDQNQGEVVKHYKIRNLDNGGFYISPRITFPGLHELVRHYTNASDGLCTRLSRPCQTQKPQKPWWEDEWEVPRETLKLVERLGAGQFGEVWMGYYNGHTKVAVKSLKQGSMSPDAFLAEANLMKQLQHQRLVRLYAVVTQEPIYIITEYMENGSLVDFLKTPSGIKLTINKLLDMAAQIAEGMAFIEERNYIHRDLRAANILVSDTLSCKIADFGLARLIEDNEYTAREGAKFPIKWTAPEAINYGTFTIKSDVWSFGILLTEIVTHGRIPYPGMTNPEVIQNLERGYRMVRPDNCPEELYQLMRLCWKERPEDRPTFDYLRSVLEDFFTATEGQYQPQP
Chain of Ribosomal protein S6 kinase alpha-1 (Homo sapiens) (Q15418 whole entry): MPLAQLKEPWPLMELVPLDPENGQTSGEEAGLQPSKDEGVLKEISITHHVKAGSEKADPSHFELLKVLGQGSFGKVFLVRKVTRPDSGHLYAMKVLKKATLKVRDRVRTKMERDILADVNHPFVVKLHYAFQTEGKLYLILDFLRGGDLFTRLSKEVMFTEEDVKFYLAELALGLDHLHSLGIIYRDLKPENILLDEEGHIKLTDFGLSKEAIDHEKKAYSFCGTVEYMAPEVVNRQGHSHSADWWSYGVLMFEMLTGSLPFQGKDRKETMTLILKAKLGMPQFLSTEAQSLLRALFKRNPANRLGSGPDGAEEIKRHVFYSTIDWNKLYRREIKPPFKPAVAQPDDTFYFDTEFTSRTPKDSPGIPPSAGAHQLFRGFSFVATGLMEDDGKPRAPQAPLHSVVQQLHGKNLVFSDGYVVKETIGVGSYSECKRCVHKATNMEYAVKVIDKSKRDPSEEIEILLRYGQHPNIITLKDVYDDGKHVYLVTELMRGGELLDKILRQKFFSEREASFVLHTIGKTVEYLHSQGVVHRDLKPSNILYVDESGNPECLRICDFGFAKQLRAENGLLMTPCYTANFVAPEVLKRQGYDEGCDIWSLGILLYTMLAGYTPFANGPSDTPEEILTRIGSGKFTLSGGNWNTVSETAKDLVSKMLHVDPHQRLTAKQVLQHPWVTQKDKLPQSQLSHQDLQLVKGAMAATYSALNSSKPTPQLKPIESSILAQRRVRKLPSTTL
Chain of Mitogen-activated protein kinase 1 (Homo sapiens) (P28482 whole entry): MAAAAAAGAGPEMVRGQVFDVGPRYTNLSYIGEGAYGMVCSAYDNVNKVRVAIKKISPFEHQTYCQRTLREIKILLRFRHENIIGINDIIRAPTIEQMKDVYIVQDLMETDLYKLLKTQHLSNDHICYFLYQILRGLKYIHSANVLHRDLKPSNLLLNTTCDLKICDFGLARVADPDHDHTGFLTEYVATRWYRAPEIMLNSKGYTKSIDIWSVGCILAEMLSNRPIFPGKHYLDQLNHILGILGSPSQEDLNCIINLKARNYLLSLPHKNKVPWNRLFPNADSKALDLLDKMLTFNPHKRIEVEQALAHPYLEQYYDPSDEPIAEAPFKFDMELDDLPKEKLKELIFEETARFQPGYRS
Chain of Mitogen-activated protein kinase 14 (Homo sapiens) (Q16539 whole entry): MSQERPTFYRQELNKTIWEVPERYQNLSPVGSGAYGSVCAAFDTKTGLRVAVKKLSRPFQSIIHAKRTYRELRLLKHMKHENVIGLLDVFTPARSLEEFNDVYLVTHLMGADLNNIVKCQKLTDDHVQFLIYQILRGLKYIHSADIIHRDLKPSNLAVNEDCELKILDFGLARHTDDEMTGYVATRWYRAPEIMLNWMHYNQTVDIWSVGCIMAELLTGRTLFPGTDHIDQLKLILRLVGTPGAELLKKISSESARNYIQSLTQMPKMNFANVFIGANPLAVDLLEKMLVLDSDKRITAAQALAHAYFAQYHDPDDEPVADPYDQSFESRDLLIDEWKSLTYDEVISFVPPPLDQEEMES
Chain of Mitogen-activated protein kinase 8 (Homo sapiens) (P45983 whole entry): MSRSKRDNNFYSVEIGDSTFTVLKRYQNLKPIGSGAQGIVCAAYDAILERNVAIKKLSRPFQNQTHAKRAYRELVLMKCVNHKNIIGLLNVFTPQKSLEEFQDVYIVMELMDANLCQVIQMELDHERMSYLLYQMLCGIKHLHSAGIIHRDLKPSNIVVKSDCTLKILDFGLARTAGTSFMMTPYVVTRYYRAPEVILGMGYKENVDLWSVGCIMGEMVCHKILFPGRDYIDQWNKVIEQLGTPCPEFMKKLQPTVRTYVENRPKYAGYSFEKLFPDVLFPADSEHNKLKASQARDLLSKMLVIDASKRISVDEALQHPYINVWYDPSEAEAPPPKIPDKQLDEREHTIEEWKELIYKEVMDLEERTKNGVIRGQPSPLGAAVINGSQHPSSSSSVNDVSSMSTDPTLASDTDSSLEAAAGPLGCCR
Chain of RAC-alpha serine/threonine-protein kinase (Homo sapiens) (P31749 whole entry): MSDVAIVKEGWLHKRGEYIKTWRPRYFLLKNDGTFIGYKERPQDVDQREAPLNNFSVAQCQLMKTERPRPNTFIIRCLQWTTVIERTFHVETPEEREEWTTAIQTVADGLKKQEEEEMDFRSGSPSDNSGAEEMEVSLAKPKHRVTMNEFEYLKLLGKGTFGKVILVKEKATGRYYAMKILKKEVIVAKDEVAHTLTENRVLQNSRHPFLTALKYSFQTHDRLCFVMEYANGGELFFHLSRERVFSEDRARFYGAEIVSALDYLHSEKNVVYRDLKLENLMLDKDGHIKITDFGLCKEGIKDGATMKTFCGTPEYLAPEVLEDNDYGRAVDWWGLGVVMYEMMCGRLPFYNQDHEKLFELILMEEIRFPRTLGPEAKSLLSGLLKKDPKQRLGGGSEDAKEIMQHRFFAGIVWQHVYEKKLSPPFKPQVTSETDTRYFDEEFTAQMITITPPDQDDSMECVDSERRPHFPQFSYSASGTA

Structure (SMILES): Cn1cc(C(=O)NOCC2CC2)c(Nc2ccc(Br)cc2F)c(F)c1=O
Activity [1]: 3.4 nM | Activity [2]: 22 nM

Structure (SMILES): Cc1c(Nc2ccc(Br)cc2F)c(C(=O)NOCC2CC2)cn(C)c1=O
Activity [1]: 7.5 nM | Activity [2]: 46 nM

Structure (SMILES): CNC(=O)c1cn(C)c(=O)c(F)c1Nc1ccc(Br)cc1F
Activity [1]: 68 nM | Activity [2]: 405 nM

Structure (SMILES): Cn1cc(C(=O)NCC2CC2)c(Nc2ccc(Br)cc2F)c(F)c1=O
Activity [1]: 1206 nM | Activity [2]: >5000 nM

inhibition [3]: 10% | inhibition [4]: 13% | half-life [5]: 12 h | inhibition [6]: 8% | inhibition [7]: 4% | inhibition [8]: 12% | AUC [9]: 24100 ng·h/mL | AUC [11]: 138000 ng·h/mL | inhibition [12]: 6% | inhibition [13]: 4% | inhibition [14]: 25% | inhibition [15]: 14% | CLhep predicted [16]: 2 mL/min/kg | inhibition [17]: 7% | bioavailability [18]: 58% | inhibition [19]: 18% | inhibition [20]: 6% | inhibition [21]: 9% | inhibition [22]: 21% | inhibition [23]: 15% | Vd [24]: 0.4 L/kg | inhibition [25]: 15% | inhibition [26]: 6% | clearance [27]: 0.7 mL/min/kg | inhibition [28]: 7% | inhibition [29]: 13% | inhibition [30]: 19% | half-life [31]: 6 h
Structure (SMILES): CCONC(=O)c1cn(C)c(=O)c(F)c1Nc1ccc(Br)cc1F
inhibition [10]: -1%

half-life [5]: 11 h | solubility [32]: 26 µg/mL (≈ 72.6 µM) | AUC [9]: 2500 ng·h/mL | AUC [11]: 23000 ng·h/mL | CLhep predicted [16]: 9 mL/min/kg | bioavailability [18]: 100% | Vd [24]: 0.8 L/kg | clearance [27]: 5.7 mL/min/kg | half-life [31]: 1.8 h
Structure (SMILES): Cn1cc(C(N)=O)c(Nc2ccc(Br)cc2F)c(F)c1=O
Activity [1]: 7.1 nM | inhibition in vivo at 10 mg/kg [33]: > 80% | inhibition in vivo at 10 mg/kg [34]: 50% | Activity [2]: 48 nM

Structure (SMILES): O=C(NOCCO)c1cnc(Cl)c(Cl)c1Nc1ccc(Br)cc1F
Activity [1]: >10000 nM | Activity [2]: >5000 nM

Structure (SMILES): Cn1cc(C(=O)NOCC2CC2)c(Nc2ccc(Br)cc2F)c(Cl)c1=O
Activity [1]: 27 nM | Activity [2]: 195 nM
